Data published in ChEMBL document CHEMBL4261508, “Pyrazolo[3,4-d]pyrimidines as sigma-1 receptor ligands for the treatment of pain. Part 2: Introduction of cyclic substituents in position 4” (Medchemcomm, 2017).
Converted amounts (≈) assume the structure as drawn. The source made the active and inactive calls.

Columns and labels:
[1] = target: Sigma non-opioid intracellular receptor 1 (Homo sapiens, UniProt Q99720); test: Displacement of [3H]-(+)-pentazocine from recombinant human sigma1 receptor expressed in HEK293 cell membranes after 120 mins by microbeta scintillation counting method
Chain of Sigma non-opioid intracellular receptor 1 (Q99720 whole entry): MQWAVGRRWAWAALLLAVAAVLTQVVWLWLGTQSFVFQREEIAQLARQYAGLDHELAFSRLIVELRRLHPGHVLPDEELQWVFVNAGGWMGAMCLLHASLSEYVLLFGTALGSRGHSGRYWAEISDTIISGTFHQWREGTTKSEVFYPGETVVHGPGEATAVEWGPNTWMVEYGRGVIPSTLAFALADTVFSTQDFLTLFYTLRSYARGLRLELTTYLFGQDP

[2] = Stability of the compound assessed as drug degradation at pH 7.4; format: physicochemical; settings: buffer
Summary of the method: (§1)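 Chemical stability measured by LC/MS. A 10 mM DMSO stock of compound was diluted into phosphate buffer pH 7.4 or 0.01 M HCl pH 2.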

Cavia porcellus = organism: Cavia porcellus; test: Displacement of [3H]-DTG from sigma2 receptor in guinea pig brain membranes at 1 uM after 120 mins in presence of sigma1 […] (+)-SKF10047 by microbeta scintillation counting method relative to control; format: cell membranes; settings: Membrane
Summary of the method: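 σ2R binding in guinea pig brain membranes with [³H]-di-o-tolylguanidine as radioligand. Compound tested at 1 μM as % inhibition. Mean of two determinations.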

[3] = Stability of the compound assessed as drug degradation at pH 2; format: physicochemical; settings: buffer; summary of the method: as §1
Mus musculus [4] = test: Analgesic activity in formalin-induced nociception CD-1 mouse model assessed as reduction in time spent in licking or biting formalin injected hind paw at 80 mg/kg, po pretreated for 30 mins followed by formalin stimulation measured up to 5 mins; format: functional, organism-based
Mus musculus [5] = test: Antinociceptive activity in capsaicin-induced nociception pain CD-1 mouse model assessed as increase in paw withdrawal latency at 80 mg/kg, po pretreated for 30 mins followed by capsaicin challenge measured after 15 mins by von frey filament assay relative to control; format: functional
Summary of the method: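 Capsaicin test in mice, drug given orally at 80 mg/kg. Mechanical hypersensitivity was read as paw withdrawal latency to upward pressure by von Frey filament. Result is % reduction in drug-treated vs vehicle animals.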

Mus musculus [6] = test: Analgesic activity in formalin-induced nociception CD-1 mouse model assessed as reduction in time spent in licking or biting formalin injected hind paw at 40 mg/kg, ip pretreated for 30 mins followed by formalin stimulation measured up to 5 mins; format: functional, organism-based
Mus musculus [7] = test: Antinociceptive activity in partial sciatic nerve ligation CD-1 mouse model of neuropathic pain assessed as reduction in mechanical hypersensitivity at 80 mg/kg, po administered 8 days post partial sciatic nerve injury measured after 30 mins by von frey filament assay relative to control; format: functional; set-up: scale not given: the % may be the effect or the level left
Summary of the method: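 Mice with partial sciatic nerve ligation, drug given orally at 80 mg/kg. Pressure threshold (g) for paw withdrawal to von Frey filament was measured after dosing. It was compared with vehicle response 8 days post-surgery and with pre-ligation baseline to give % reduction of hypersensitivity.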

Mus musculus [8] = test: Analgesic activity in formalin-induced nociception CD-1 mouse model assessed as reduction in time spent in licking or biting formalin injected hind paw at 40 mg/kg, ip pretreated for 30 mins followed by formalin stimulation measured after 15 to 30 mins relative to control; format: functional; set-up: scale not given: the % may be the effect or the level left
Summary of the method: (§2)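 Mice received drug i.p. (40 mg/kg) or p.o. (80 mg/kg), and formalin was injected intraplantar. Paw licking-biting time in phase II (delayed phase) was scored. Result is % antinociception in treated animals vs vehicle.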

Mus musculus [9] = test: Analgesic activity in formalin-induced nociception CD-1 mouse model assessed as reduction in time spent in licking or biting formalin injected hind paw at 80 mg/kg, po pretreated for 30 mins followed by formalin stimulation measured after 15 to 30 mins relative to control; format: functional; set-up: scale not given: the % may be the effect or the level left; summary of the method: as §2
[10] = Thermodynamic solubility of the compound in pH 2 phosphate buffer; format: physicochemical; settings: read-out: Therm_solubility
CYP2C19 = CYP2C19 (Homo sapiens, UniProt P33261); test: Inhibition of recombinant human CYP2C19 at 1 uM relative to control; format: ADME
Chain of CYP2C19 (P33261 whole entry): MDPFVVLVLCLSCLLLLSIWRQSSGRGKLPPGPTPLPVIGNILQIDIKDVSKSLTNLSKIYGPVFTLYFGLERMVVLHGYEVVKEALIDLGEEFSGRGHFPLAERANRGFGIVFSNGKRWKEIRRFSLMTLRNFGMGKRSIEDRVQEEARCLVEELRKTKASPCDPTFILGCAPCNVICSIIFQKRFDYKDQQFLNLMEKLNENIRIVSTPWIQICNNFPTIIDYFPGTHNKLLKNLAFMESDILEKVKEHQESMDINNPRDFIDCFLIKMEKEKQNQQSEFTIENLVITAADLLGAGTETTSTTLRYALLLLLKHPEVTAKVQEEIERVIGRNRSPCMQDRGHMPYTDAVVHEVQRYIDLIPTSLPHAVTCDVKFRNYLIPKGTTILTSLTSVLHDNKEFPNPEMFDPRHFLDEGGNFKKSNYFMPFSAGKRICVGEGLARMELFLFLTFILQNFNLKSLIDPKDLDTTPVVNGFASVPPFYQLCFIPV

HepG2 [11] = test: Cytotoxicity against human HepG2 cells up to 100 uM by neutral red uptake assay; format: cell-based
Summary of the method: (§3)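 HepG2 cells exposed to compound up to 100 μM. Cytotoxicity read by MTT and by Neutral Red uptake.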

[12] = Displacement of [3H]-DTG from sigma2 receptor in guinea pig brain membranes after 120 mins in presence of sigma1 […] (+)-SKF10047 by microbeta scintillation counting method; format: cell membranes, Cavia porcellus, Membrane
CYP2C9 = CYP2C9 (Homo sapiens, UniProt P11712); test: Inhibition of recombinant human CYP2C9 at 1 uM relative to control; format: ADME
Chain of CYP2C9 (P11712 whole entry): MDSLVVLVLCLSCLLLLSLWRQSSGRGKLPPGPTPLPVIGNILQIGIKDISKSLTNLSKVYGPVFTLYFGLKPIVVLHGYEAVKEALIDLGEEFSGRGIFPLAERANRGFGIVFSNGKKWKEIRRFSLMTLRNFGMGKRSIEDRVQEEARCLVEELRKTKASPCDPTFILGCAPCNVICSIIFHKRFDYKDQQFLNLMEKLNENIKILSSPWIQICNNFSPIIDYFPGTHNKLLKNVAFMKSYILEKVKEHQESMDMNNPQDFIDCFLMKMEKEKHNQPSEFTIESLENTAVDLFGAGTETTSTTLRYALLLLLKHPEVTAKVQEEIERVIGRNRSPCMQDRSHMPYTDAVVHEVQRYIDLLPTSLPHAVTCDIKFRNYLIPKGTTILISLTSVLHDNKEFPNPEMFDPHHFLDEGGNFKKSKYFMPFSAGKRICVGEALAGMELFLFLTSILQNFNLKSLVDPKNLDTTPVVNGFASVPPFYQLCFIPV

[13] = Intrinsic clearance in human liver microsomes assessed as per mg protein at 1 uM after 1 hr in presence of NADPH-generating system by UPLC-MS/MS analysis; format: ADME, microsome; settings: read-out: CLH
[14] = Thermodynamic solubility of the compound in pH 7.4 phosphate buffer; format: physicochemical; settings: read-out: Therm_solubility
HepG2 [15] = test: Cytotoxicity against human HepG2 cells up to 100 uM by MTT assay; format: cell-based; summary of the method: as §3
[16] = Apparent permeability in human Caco2 cells; format: ADME, cell-based; settings: Caco-2
CYP3A4 = CYP3A4 (Homo sapiens, UniProt P08684); test: Inhibition of recombinant human CYP3A4 at 1 uM relative to control; format: ADME
Chain of CYP3A4 (P08684 whole entry): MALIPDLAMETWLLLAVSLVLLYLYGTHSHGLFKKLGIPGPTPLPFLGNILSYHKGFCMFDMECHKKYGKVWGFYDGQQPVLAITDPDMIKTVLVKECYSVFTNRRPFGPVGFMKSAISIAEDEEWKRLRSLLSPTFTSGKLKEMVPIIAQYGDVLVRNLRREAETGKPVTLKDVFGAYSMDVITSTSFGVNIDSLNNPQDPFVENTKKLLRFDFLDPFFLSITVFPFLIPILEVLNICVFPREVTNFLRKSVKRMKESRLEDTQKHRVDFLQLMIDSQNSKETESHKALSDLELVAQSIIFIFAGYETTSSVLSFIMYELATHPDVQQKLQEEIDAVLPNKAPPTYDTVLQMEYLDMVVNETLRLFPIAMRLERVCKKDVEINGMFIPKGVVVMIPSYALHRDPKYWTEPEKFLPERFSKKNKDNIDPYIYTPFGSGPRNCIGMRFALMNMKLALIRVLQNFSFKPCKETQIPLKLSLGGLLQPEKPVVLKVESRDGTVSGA

CYP1A2 = target: T1, CYP1A2 (Homo sapiens, UniProt P05177); test: Inhibition of recombinant human CYP1A2 at 1 uM relative to control; format: ADME
T1 sequence (P05177 whole entry): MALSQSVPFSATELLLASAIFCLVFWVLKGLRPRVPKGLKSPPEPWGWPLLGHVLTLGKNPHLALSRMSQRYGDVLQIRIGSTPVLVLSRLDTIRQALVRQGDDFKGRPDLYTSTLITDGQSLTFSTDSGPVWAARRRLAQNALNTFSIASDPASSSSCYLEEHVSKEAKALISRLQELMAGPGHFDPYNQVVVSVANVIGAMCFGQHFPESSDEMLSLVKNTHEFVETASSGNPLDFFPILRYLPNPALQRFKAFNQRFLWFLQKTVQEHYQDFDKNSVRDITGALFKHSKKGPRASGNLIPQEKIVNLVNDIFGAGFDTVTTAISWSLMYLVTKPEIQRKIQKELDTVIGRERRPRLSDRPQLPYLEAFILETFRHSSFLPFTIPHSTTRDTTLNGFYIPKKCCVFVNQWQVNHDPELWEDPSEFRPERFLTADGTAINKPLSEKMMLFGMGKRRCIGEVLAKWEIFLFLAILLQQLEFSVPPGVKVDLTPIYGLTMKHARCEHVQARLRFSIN

CYP2D6 = CYP2D6 (Homo sapiens, UniProt P10635); test: Inhibition of recombinant human CYP2D6 at 1 uM relative to control; format: ADME
Chain of CYP2D6 (P10635 whole entry): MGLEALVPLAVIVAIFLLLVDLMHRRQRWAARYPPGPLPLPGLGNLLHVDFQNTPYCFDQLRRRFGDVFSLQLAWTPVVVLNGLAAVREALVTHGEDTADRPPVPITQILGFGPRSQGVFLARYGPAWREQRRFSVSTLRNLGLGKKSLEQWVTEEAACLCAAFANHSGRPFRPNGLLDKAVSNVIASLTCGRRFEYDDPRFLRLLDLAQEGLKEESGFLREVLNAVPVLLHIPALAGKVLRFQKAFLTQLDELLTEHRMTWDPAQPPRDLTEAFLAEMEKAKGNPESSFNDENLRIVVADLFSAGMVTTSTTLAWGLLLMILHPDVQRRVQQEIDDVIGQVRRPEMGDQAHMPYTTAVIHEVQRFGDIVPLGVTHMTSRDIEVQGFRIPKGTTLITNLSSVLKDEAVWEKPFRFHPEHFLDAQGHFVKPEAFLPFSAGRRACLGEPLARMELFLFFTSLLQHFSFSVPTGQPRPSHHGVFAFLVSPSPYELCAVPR

Salmonella typhimurium = test: Genotoxicity in Salmonella typhimurium TA1535 harboring pSK1002 by […]; format: toxicity, organism-based; settings: salmonella enterica subsp. enterica serovar typhimurium

Compound: CC(C)n1cc(-c2ncnc3c2cnn3CCN2CCCCC2)cn1
- Ki [1]: 2910 nM

Compound: Cc1ccc(Cl)c(-c2ncnc3c2cnn3CCN2CCCCC2)c1
- Stability [2]: Stable
- inhibition (Cavia porcellus): 95%
- Stability [3]: Stable
- Ki [1]: 31 nM

Compound: Cc1cncc(-c2ncnc3c2cnn3CCN2CCCCC2)c1
- Ki [1]: 447 nM

Compound: COc1ccc(-c2ncnc3c2cnn3CCN2CCCCC2)cn1
- Ki [1]: 38300 nM

Compound: Cc1cccc(-c2ncnc3c2cnn3CCN2CCCCC2)n1
- Ki [1]: 709 nM

Compound: c1ccc2c(c1)ncn2-c1ncnc2c1cnn2CCN1CCCCC1
- inhibition (Cavia porcellus): 66%
- Ki [1]: 112 nM

Compound: Cc1cc(OCCN2CCOCC2)nn1-c1ccc2ccccc2c1
- Stability [2]: Stable
- Activity (Mus musculus [4]): Active
- Activity (Mus musculus [5]): 48%
- Activity (Mus musculus [6]): Active
- Activity (Mus musculus [7]): 62%
- Stability [3]: Stable
- Activity (Mus musculus [8]): 50%
- Activity (Mus musculus [9]): 66%

Compound: c1nc(-c2cnsc2)c2cnn(CCN3CCCCC3)c2n1
- inhibition (Cavia porcellus): 40%
- Ki [1]: 475 nM

Compound: Cn1cc(-c2ncnc3c2cnn3CCN2CCCCC2)cn1
- Ki [1]: 9460 nM

Compound: CC1(C)CCN(c2ncnc3c2cnn3CCN2CCCCC2)C1
- inhibition (Cavia porcellus): 58%
- Ki [1]: 165 nM

Compound: c1ccc(-c2ncnc3c2cnn3CCN2CCCCC2)nc1
- Ki [1]: 634 nM

Compound: Fc1ccc(-c2ncnc3c2cnn3CCN2CCCCC2)cc1
- Stability [2]: Stable
- inhibition (Cavia porcellus): 75%
- Stability [3]: Stable
- Ki [1]: 95 nM

Compound: Cc1ccccc1-c1ncnc2c1cnn2CCN1CCCCC1
- Stability [2]: Stable
- inhibition (Cavia porcellus): 83%
- Stability [3]: Stable
- Ki [1]: 74 nM

Compound: Cc1cc(F)ccc1-c1ncnc2c1cnn2CCN1CCCCC1
- Stability [2]: Stable
- inhibition (Cavia porcellus): 86%
- Stability [3]: Stable
- Ki [1]: 48 nM

Compound: Fc1ccc(-c2ncnc3c2cnn3CCN2CCCCC2)c(F)c1
- Stability [2]: Stable
- inhibition (Cavia porcellus): 83%
- Stability [3]: Stable
- Ki [1]: 93 nM

Compound: c1nc(N2CCCCC2)c2cnn(CCN3CCCCC3)c2n1
- inhibition (Cavia porcellus): 67%
- Ki [1]: 200 nM

Compound: COc1cc(F)ccc1-c1ncnc2c1cnn2CCN1CCCCC1
- Stability [2]: Stable
- inhibition (Cavia porcellus): 87%
- Stability [3]: Stable
- Ki [1]: 39 nM

Compound: Cn1cnc(-c2ncnc3c2cnn3CCN2CCCCC2)c1
- Ki [1]: 11800 nM

Compound: c1nc(-c2cn[nH]c2)c2cnn(CCN3CCCCC3)c2n1
- Ki [1]: 802 nM

Compound: c1cncc(-c2ncnc3c2cnn3CCN2CCCCC2)c1
- Ki [1]: 926 nM

Compound: N#Cc1ccc(-c2ncnc3c2cnn3CCN2CCCCC2)cc1
- inhibition (Cavia porcellus): 47%
- Ki [1]: 558 nM

Compound: Clc1ccc(-c2ncnc3c2cnn3CCN2CCCCC2)cc1
- Stability [2]: Stable
- inhibition (Cavia porcellus): 74%
- Stability [3]: Stable
- Ki [1]: 43 nM

Compound: Cc1ccncc1-c1ncnc2c1cnn2CCN1CCCCC1
- Ki [1]: 707 nM

Compound: c1ccc(C2CCN(c3ncnc4c3cnn4CCN3CCCCC3)C2)cc1 (centres undefined)
- inhibition (Cavia porcellus): 71%
- Ki [1]: 294 nM

Compound: Cn1nccc1-c1ncnc2c1cnn2CCN1CCCCC1
- solubility thermodynamic [10]: 2400 µg/mL (≈ 7.71 mM)
- inhibition at 1 µM (CYP2C19): < 50%
- Stability [2]: Stable
- Activity (HepG2 [11]): Non-Toxic
- Ki [12]: > 1000 nM
- inhibition at 1 µM (CYP2C9): < 50%
- microsomal CLint at 1 µM [13]: 2.4 µL/min/mg
- Activity (Mus musculus [4]): Active
- solubility thermodynamic [14]: 1500 µg/mL (≈ 4.82 mM)
- Activity (Mus musculus [5]): 43%
- Activity (Mus musculus [6]): Active
- Activity (HepG2 [15]): Non-Toxic
- Papp [16]: 40.7 ×10⁻⁶ cm/s
- inhibition at 1 µM (CYP3A4): < 50%
- Activity (Mus musculus [7]): 46%
- Stability [3]: Stable
- inhibition at 1 µM (CYP1A2): < 50%
- Activity (Mus musculus [8]): 67%
- inhibition at 1 µM (CYP2D6): < 50%
- Activity (Salmonella typhimurium): Non-Toxic
- Activity (Mus musculus [9]): 54%
